Test results: ChEMBL document CHEMBL3739264, “Synthesis and bio-evaluation of novel quinolino-stilbene derivatives as potential anticancer agents” (Bioorg Med Chem, 2015)
The source made the active and inactive calls. The rule behind the calls is not given here.

Legend:
[1] = Antiproliferative activity against human 184B5 cells after 72 hrs by SRB assay; format: cell-based; conditions: 184B5, 72 h
Procedure, shortened: (§1)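 Cells seeded at 4,000-5,000/well for 16 h, then exposed 72 h to serial dilutions of compound in DMSO; sham DMSO as 100% and TCA-treated wells as 0%. Fixed in 10% TCA at 4°C for 1 h, stained with 0.4% SRB for 30 min, dye solubilised in 10 mmol Tris pH 10.5, read at 540 nm. IC50 from sigmoidal dose-response curves; two biological replicates, four technical each.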

[2] = system: MDA-MB-468; assay: Antiproliferative activity against human MDA-MB-468 cells after 72 hrs by SRB assay; format: functional, cell-based; conditions: MDA-MB-468, 72 h; procedure, shortened: as §1
[3] = system: HeLa; assay: Antiproliferative activity against human HeLa cells after 72 hrs by SRB assay; format: functional, cell-based; procedure, shortened: as §1
[4] = system: MCF7; assay: Antiproliferative activity against human MCF7 cells after 72 hrs by SRB assay; format: functional, cell-based; conditions: MCF7, 72 h
Procedure, shortened: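 Cells seeded at 4,000-5,000/well for 16 h, then exposed 72 h to serial dilutions of compound in DMSO; sham DMSO as 100% and TCA-treated wells as 0%. IC50 from sigmoidal dose-response curves; two biological replicates, four technical each.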

[5] = system: MDA-MB-231; assay: Antiproliferative activity against human MDA-MB-231 cells after 72 hrs by SRB assay; format: functional, cell-based; conditions: MDA-MB-231, 72 h; procedure, shortened: as §1
[6] = system: MDA-MB-468; assay: Cell cycle arrest in human MDA-MB-468 cells assessed as accumulation at S phase at 1 uM after 12 hrs by flow cytometry analysis relative to control; format: functional
Procedure, shortened: (§2)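 Cells seeded overnight at about 1 × 10^6 per plate, treated next morning, and harvested at set times. Fixed in 75% ethanol at -20°C for 12-24 h, then stained 1 h in PBS with 0.3% NP-40, 100 µg/ml RNase A and 100 µg/ml propidium iodide. Phase distribution read from DNA content by flow cytometry against sham-treated cells.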

[7] = system: MDA-MB-468; assay: Cell cycle arrest in human MDA-MB-468 cells assessed as accumulation at G0-G1 phase at 1 uM after 24 hrs by flow cytometry analysis relative to control; format: functional; procedure, shortened: as §2
[8] = system: MDA-MB-468; assay: Cell cycle arrest in human MDA-MB-468 cells assessed as accumulation at G0-G1 phase at 1 uM after 72 hrs by flow cytometry analysis relative to control; format: functional; procedure, shortened: as §2
[9] = system: MDA-MB-468; assay: Cell cycle arrest in human MDA-MB-468 cells assessed as accumulation at S phase at 1 uM after 48 hrs by flow cytometry analysis relative to control; format: functional; procedure, shortened: as §2
[10] = system: MDA-MB-468; assay: Cell cycle arrest in human MDA-MB-468 cells assessed as accumulation at sub-G1 phase at 1 uM after 24 hrs by flow cytometry analysis relative to control; format: functional; procedure, shortened: as §2
[11] = system: MDA-MB-468; assay: Cell cycle arrest in human MDA-MB-468 cells assessed as accumulation at G2/M phase at 1 uM after 48 hrs by flow cytometry analysis relative to control; format: functional; procedure, shortened: as §2
[12] = system: MDA-MB-468; assay: Cell cycle arrest in human MDA-MB-468 cells assessed as accumulation at G0-G1 phase at 1 uM after 12 hrs by flow cytometry analysis relative to control; format: functional; procedure, shortened: as §2
[13] = system: MDA-MB-468; assay: Cell cycle arrest in human MDA-MB-468 cells assessed as accumulation at S phase at 1 uM after 24 hrs by flow cytometry analysis relative to control; format: functional; procedure, shortened: as §2
[14] = system: MDA-MB-468; assay: Cell cycle arrest in human MDA-MB-468 cells assessed as accumulation at sub-G1 phase at 1 uM after 12 hrs by flow cytometry analysis relative to control; format: functional; procedure, shortened: as §2
[15] = system: MDA-MB-468; assay: Induction of DNA damage in human MDA-MB-468 cells at 1 uM after 24 hrs by immunostaining; format: functional, cell-based
Procedure, shortened: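 γH2A.X (phospho-Ser139) immunostaining, with HeLa at 6 µM for 24 or 48 h and MDA-MB468 at 1 µM. Cells on coverslips fixed and permeabilized in ice-cold methanol at -20°C. Blocked in 1% FBS, primary antibody 1:200 overnight at 4°C, then fluorophore-conjugated secondary 1 h. DNA counterstained with DRAQ5.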

[16] = system: MDA-MB-468; assay: Cell cycle arrest in human MDA-MB-468 cells assessed as accumulation at sub-G1 phase at 1 uM after 48 hrs by flow cytometry analysis relative to control; format: functional; procedure, shortened: as §2
[17] = system: MDA-MB-468; assay: Cell cycle arrest in human MDA-MB-468 cells assessed as accumulation at G2/M phase at 1 uM after 12 hrs by flow cytometry analysis relative to control; format: functional; procedure, shortened: as §2
[18] = system: MDA-MB-468; assay: Cell cycle arrest in human MDA-MB-468 cells assessed as accumulation at G2/M phase at 1 uM after 24 hrs by flow cytometry analysis relative to control; format: functional; procedure, shortened: as §2
[19] = system: MDA-MB-468; assay: Cell cycle arrest in human MDA-MB-468 cells assessed as accumulation at G2/M phase at 1 uM after 72 hrs by flow cytometry analysis relative to control; format: functional; procedure, shortened: as §2
[20] = system: MDA-MB-468; assay: Cell cycle arrest in human MDA-MB-468 cells assessed as accumulation at G0-G1 phase at 1 uM after 48 hrs by flow cytometry analysis relative to control; format: functional; procedure, shortened: as §2
[21] = system: MDA-MB-468; assay: Cell cycle arrest in human MDA-MB-468 cells assessed as accumulation at S phase at 1 uM after 72 hrs by flow cytometry analysis relative to control; format: functional; procedure, shortened: as §2
[22] = system: MDA-MB-468; assay: Cell cycle arrest in human MDA-MB-468 cells assessed as accumulation at sub-G1 phase at 1 uM after 72 hrs by flow cytometry analysis relative to control; format: functional; procedure, shortened: as §2
[23] = target: Tubulin (Homo sapiens) (UniProt P68371+Q9H4B7+P0DPH7+P68366+Q13509+Q71U36+P04350+Q3ZCM7+P07437+P68363+Q9BQE3+Q6PEY2+Q13885+Q9BVA1+Q9BUF5); conditions: 5 uM

| SMILES | IC50 [1] [µM] | IC50 [2] [µM] | IC50 [3] [µM] | IC50 [4] [µM] | IC50 [5] [µM] | also measured |
| --- | --- | --- | --- | --- | --- | --- |
| COc1ccc2nc(Cl)c(/C=C\c3ccc(C(F)(F)F)cc3C(F)(F)F)cc2c1 | > 50 | > 50 | > 50 | > 50 | > 50 |  |
| COc1ccc2nc(Cl)c(/C=C/c3ccc(F)cc3)cc2c1 | 9.74 | 14.8 | > 50 | 14.1 | 11 |  |
| FC(F)(F)c1ccc(/C=C\c2cc3ccc(Cl)cc3nc2Cl)cc1 | 26.4 | 16.1 | 12.6 | 6.45 | 13.6 |  |
| FC(F)(F)c1cc(/C=C\c2cc3cc4c(cc3nc2Cl)OCO4)cc(C(F)(F)F)c1 | > 50 | > 50 | > 50 | > 50 | > 50 |  |
| FC(F)(F)c1ccc(/C=C\c2cc3ccccc3nc2Cl)cc1 | 7.94 | 7.38 | 4.22 | 4.26 | 5.36 |  |
| COc1ccc2nc(Cl)c(/C=C\c3ccc(C(F)(F)F)cc3)cc2c1 | 40 | 22.7 | 16.2 | 12.4 | 22.8 |  |
| Fc1ccc(/C=C\c2cc3ccc(Cl)cc3nc2Cl)cc1 | 26.9 | 10.9 | 38.6 | 16.9 | 42.6 |  |
| COc1ccc2nc(Cl)c(/C=C/c3ccc(C(F)(F)F)cc3)cc2c1 | 33.5 | > 50 | > 50 | 47 | 48.8 |  |
| CC(=O)O[C@H]1C(=O)[C@@]2(C)[C@H]([C@H](OC(=O)c3ccccc3)[C@]3(O)C[C@H](OC(=O)[C@H](O)[C@@H](NC(=O)c4ccccc4)c4ccccc4)C(C)=C1C3(C)C)[C@]1(OC(C)=O)CO[C@@H]1C[C@@H]2O [PACLITAXEL] | 0.00232 | 0.00387 | 0.00229 |  | 0.00256 |  |
| Fc1ccc(/C=C\c2cc3ccccc3nc2Cl)cc1 | 35.7 | 5.29 | 24.9 | 20.3 | 24 |  |
| FC(F)(F)c1ccc(/C=C\c2cc3ccccc3nc2Cl)c(C(F)(F)F)c1 |  |  | 35.9 | 10.5 | 41.8 |  |
| COc1ccc2nc(Cl)c(/C=C\c3ccccc3C(F)(F)F)cc2c1 | 5.31 | 4.98 | 2.6 | 4.47 | 2.77 |  |
| Fc1ccc(/C=C/c2cc3ccccc3nc2Cl)cc1 | 38.5 | 0.12 | > 50 | 15.1 | > 50 | Activity [6]: 34.5%; Activity [7]: 23.1%; Activity [8]: 16.1%; Activity [9]: 22%; Activity [10]: 13.7%; Activity [11]: 15%; Activity [12]: 37%; Activity [13]: 41.7%; Activity [14]: 5%; Activity [15]: Active; Activity [16]: 40.6%; Activity [17]: 21.9%; Activity [18]: 20.2%; Activity [19]: 6.7%; Activity [20]: 21.8%; Activity [21]: 11.4%; Activity [22]: 65% |
| CC[C@@]1(O)C(=O)OCc2c1cc1n(c2=O)Cc2cc3ccccc3nc2-1 [CAMPTOTHECIN] | 0.00496 | 0.0148 | 0.00613 |  | 0.00577 |  |
| COc1ccc2nc(Cl)c(/C=C\c3cccc(C(F)(F)F)c3)cc2c1 | 5.58 | 3.91 | 3.03 | 2.78 | 3.28 |  |
| COC(=O)Nc1nc2cc(C(=O)c3cccs3)ccc2[nH]1 |  |  |  |  |  | inhibition [23]: Active |
| FC(F)(F)c1cccc(/C=C\c2cc3cc4c(cc3nc2Cl)OCO4)c1 | 17 | > 50 | 20.1 | 18.9 | 26 |  |
| FC(F)(F)c1cc(/C=C\c2cc3ccccc3nc2Cl)cc(C(F)(F)F)c1 | 13.7 | 10.5 | 6.78 | 7.46 | 10.1 |  |
| COc1ccc2nc(Cl)c(/C=C\c3cc(C(F)(F)F)cc(C(F)(F)F)c3)cc2c1 | 7.97 | 5.79 | 4.14 | 4.7 | 4.47 |  |
| FC(F)(F)c1cccc(/C=C/c2cc3ccccc3nc2Cl)c1 | 24.7 | 24 | 20.3 | 24.4 | 45 |  |
| CCN(CC)CCCC(C)Nc1ccnc2cc(Cl)ccc12 (stereo not drawn) [CHLOROQUINE] | 63.1 | 19.9 | 30 |  | 36.5 |  |
| COc1ccc2nc(Cl)c(/C=C\c3ccc(F)cc3)cc2c1 | 19.2 | 15.2 | 9.67 | 8.97 | 11.4 |  |
| FC(F)(F)c1cc(/C=C\c2cc3ccc(Cl)cc3nc2Cl)cc(C(F)(F)F)c1 | 43 | > 50 | 41.4 | 41.7 | > 50 |  |
